# Screening results as filed in PubChem.
# APJ ag = activates the human apelin receptor APJ; P35414; CHO-K1 APJ PathHunter beta-arrestin, luminescence; 0% DMSO wells, 100% apelin; activation, % at 20 µM; actives 0.11% (n = 330,000); AID 2520;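 active = activation more than six SD over the plate average, tested at 20 µM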;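 note: 0% = DMSO alone and 100% = apelin-13 at 10 nM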
# Target sequence (P35414 whole entry, looked up): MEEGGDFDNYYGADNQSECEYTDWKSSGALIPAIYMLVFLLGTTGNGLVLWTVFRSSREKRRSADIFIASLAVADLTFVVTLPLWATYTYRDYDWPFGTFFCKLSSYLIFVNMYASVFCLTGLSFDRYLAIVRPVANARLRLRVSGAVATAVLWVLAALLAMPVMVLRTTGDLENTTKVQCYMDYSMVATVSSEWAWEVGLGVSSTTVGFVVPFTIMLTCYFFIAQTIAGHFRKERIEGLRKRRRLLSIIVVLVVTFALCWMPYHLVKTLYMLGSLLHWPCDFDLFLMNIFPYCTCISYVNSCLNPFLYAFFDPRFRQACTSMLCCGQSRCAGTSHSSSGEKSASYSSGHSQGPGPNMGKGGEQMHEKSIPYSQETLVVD
#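 Assay system: CHO-K1 cells stably expressing ProLink-tagged human APJ and arrestin–beta-gal acceptor. Compound dosing: 20 µM single point, 1% DMSO. Times: 16-18 h seeding, 90 min dark compound exposure, 60 min detection. Detection: beta-gal luminescence. Evaluation: APJ–arrestin association signal. Controls: negative DMSO alone, positive Apelin-13 at 10 nM.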
# CXCR6 inh = inhibitors of human CXCR6 receptor; CHO-K1 PathHunter CXCR6 beta-arrestin, luminescence; inhibition, % at 20 µM; actives 0.36% (n = 360,000); in the data active = inhibition above about 34%, passing the limit was not always enough;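 note: antagonist mode with CXCL16 agonist at 10 nM final; 0% = 10 nM CXCL16 with DMSO and 100% = unstimulated wells without agonist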
# EBI2 block = antagonists of human EBI2 receptor | EBI2 beta-arrestin recruitment, luminescence, 7a,25-OHC stimulated | inhibition, % at 5 µM | actives 0.81% (n = 360,000) | P32249; in the data active = inhibition above about 38%;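 note: enzyme fragment complementation signal reports receptor beta-arrestin coupling in cells; 0% = agonist plus DMSO wells and 100% = wells without agonist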
# APJ antagonist = antagonists of human APJ apelin receptor. P35414. CHO-K1 APJ beta-arrestin complementation, luminescence. inhibition, % at 20 µM. actives 0.32% (n = 330,000);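 active = inhibition above about 40% at 20 µM, limit read from the data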;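 note: cells challenged with 10 nM apelin-13 agonist together with compound; plate controls were apelin-13 plus DMSO wells for no effect and DMSO wells lacking apelin-13 for full effect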
# CCR6 antag = antagonists of human CCR6 receptor; inhibition, % at 20 µM; actives 0.49% (n = 340,000); CHO-K1 CCR6 PathHunter beta-arrestin, luminescence, CCL20-stimulated; AID 493098; P51684;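 active = compounds whose inhibition of the agonist-driven luminescence signal at 20 µM reaches about 50%, limit read from the data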;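 note: cells stimulated with CCL20 at 14 nM final; plate controls were DMSO with CCL20 for no effect and DMSO without agonist for full effect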
# Target sequence (P51684 whole entry, looked up): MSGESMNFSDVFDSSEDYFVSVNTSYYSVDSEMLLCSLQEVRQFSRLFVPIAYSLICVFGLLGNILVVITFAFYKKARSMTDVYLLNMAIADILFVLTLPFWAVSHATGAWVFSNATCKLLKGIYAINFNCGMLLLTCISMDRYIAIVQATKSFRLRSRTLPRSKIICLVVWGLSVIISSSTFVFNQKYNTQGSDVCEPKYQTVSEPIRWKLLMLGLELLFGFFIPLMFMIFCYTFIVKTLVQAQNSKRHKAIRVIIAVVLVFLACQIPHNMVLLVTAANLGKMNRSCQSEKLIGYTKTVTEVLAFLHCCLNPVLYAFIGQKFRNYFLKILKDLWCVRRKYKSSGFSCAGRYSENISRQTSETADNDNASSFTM
# APJ antag confirm = confirmation of human APJ apelin receptor antagonists | shares compounds with APJ antagonist | APJ beta-arrestin recruitment, luminescence, antagonist mode | inhibition, % at 20 µM | actives 66% (n = 950) | AID 2766; in the data active = inhibition above about 50%
# CXCR6 confirm = confirmation of human CXCR6 receptor antagonists. shares compounds with CXCR6 inh. CHO-K1 CXCR6 PathHunter beta-arrestin, luminescence. inhibition, % at 20 µM. actives 65% (n = 700);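 active = mean inhibition over four retests above 40%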;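 note: receptor stimulated with 10 nM CXCL16 agonist; beta-galactosidase fragment complementation upon beta-arrestin recruitment to receptor; plate controls were CXCL16 plus DMSO for no effect and DMSO without CXCL16 for full effect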
# EBI2 antag conf = EBI2 (human) antagonism, single concentration confirmation. shares compounds with EBI2 block. EBI2 beta-arrestin luminescence, 7a,25-OHC antagonism. inhibition, % at 5 µM. actives 29% (n = 2,400). AID 651997;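 active = inhibition of at least 50%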
# EBI2 ag = activates EBI2, counter-screen for EBI2 antagonists; 2,400 tested, under 10 active; activation, % at 5 µM; shares compounds with EBI2 block; EBI2-expressing cells, agonist mode, luminescence, 60 min; 0% vehicle, 100% 7α,25-dihydroxycholesterol control;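 active = activation of at least 50%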
# bGal cs = counter-screen for EBI2 antagonists: E. coli beta-galactosidase inhibition | shares compounds with EBI2 block | purified beta-galactosidase, luminescent Galacton Star, 15 min | inhibition, % at 5 µM | actives 1% (n = 2,400) | AID 652176;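 active = replicate-average signal at least 3 plate SD below neutral wells, shown as high inhibition, flagging enzyme-inhibiting false positives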;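 note: 0% = DMSO wells with enzyme and 100% = wells lacking enzyme; higher means stronger loss of beta-gal luminescence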
# * hit, by the source's call; . = no result shown. Rows were chosen to be rich in hits. Some 1.5% of all compounds tested hit in one or more screens of this group.
SMILES,APJ ag,CXCR6 inh,EBI2 block,APJ antagonist,CCR6 antag,APJ antag confirm,CXCR6 confirm,others
COCc1cc(=O)[nH]c(Nc2nc3ccc(C)cc3o2)n1,-9.4,46.0*,4.8,52.3*,40.7,53.8*,47.2*,
COc1ccc(CNC(=O)c2nc(S(=O)(=O)Cc3ccccc3)ncc2Cl)cc1,13.1,50.1*,39.8,8.3,45.1,.,51.9*,
CC(=O)Oc1ccc(/C=C2/SC(=S)N(Cc3ccccc3)C2=O)cc1,-6.6,27.9,13.8,46.8*,50.2*,71.7*,.,
CC1(C)CC(=O)C(C=Nc2ccc(C(=O)c3ccccc3)cc2N=CC2=C(O)CC(C)(C)CC2=O)=C(O)C1,-17.8,103.4*,74.1*,119.7*,111.0*,155.7*,114.5*,EBI2 antag conf=93.1*;EBI2 ag=-5.7;bGal cs=82.6*
COc1cc(/C=C/c2ccc3cccc(O)c3n2)cc(Cl)c1OC,-9.0,5.4,8.9,12.9,22.6,.,.,
CCCCNC(=O)c1nc(C2CCN(S(=O)(=O)c3ccc(OC(F)(F)F)cc3)CC2)oc1-c1ccccc1,.,.,1.9,.,.,.,.,
COc1ccc(N2C[C@H](CSC)[C@@H](CC(=O)Nc3ccccc3)C2=O)cc1,.,42.6*,-5.9,.,.,.,23.0,
NC(=O)c1ccccc1NCC(=O)c1ccc(Cl)cc1,-15.7,80.1*,16.1,101.4*,105.0*,136.4*,46.1*,
CC(=O)OCCCNc1cc(Sc2ccc(C)cc2)c2nonc2c1[N+](=O)[O-],-7.7,70.7*,85.3*,71.0*,70.1*,103.2*,.,EBI2 antag conf=45.4;EBI2 ag=-1.0;bGal cs=1.8
COC(=O)[C@H](CCSC)NC(=O)Nc1ccc(OC)cc1OC,-3.0,77.2*,-1.0,24.7,-1.0,.,-1.9,
CCC(=O)OCCNc1cc(Sc2nccn2C)c2nonc2c1[N+](=O)[O-],.,102.0*,52.9*,.,111.6*,.,104.2*,
O=C(CCSc1ccc(Cl)cc1)NC1CCCCC1,-2.7,11.0,28.6,-1.6,4.2,.,.,
CCOC(=O)c1c(-c2ccc(C)o2)csc1NC(=S)NC(=O)N(C)C,-4.8,44.4*,-11.6,45.5*,.,42.4,62.1*,
COc1cc(/C=C2\SC(=S)N(NC(=O)c3ccc(O)cc3)C2=O)ccc1O,-8.3,42.3*,16.6,55.9*,58.6*,91.5*,.,
COc1cc(/C=C/CN2CCC(C(=O)NC(c3ccc(F)cc3)c3ccc4ccccc4n3)CC2)ccc1OC(C)=O (stereo not given),.,7.7,15.4,.,.,.,.,
C=CC[n+]1c(-c2ccc(Cl)cc2Cl)csc1Nc1c(C)n(C)n(-c2ccccc2)c1=O,-9.7,64.2*,39.0,53.8*,81.5*,87.3*,66.0*,
Cc1ccccc1NC(=S)NNc1ncc(C(F)(F)F)cc1Cl,-7.6,44.7*,17.2,44.7*,69.6*,70.3*,52.6*,
Cc1ccc(CN2C(=O)C(Cc3ccccc3)Nc3ncnc(N4CCN(c5ccccc5)CC4)c32)cc1 (stereo not given),-20.8,74.2*,59.9*,73.5*,80.3*,111.3*,72.0*,EBI2 antag conf=61.7*;EBI2 ag=-3.2;bGal cs=37.4*
COc1ccc(CCN2C(=O)c3ccccc3C2c2nnnn2Cc2ccccc2)cc1OC (stereo not given),.,-5.0,3.2,.,.,.,.,
O=C(CSc1nc2ccccc2c(=O)[nH]1)NCc1ccc(Cl)cc1,0.3,-2.7,-1.9,8.2,-2.3,.,.,
Cc1cc(NC(=O)CC2CCCC2)n(-c2nc3ccccc3[nH]2)n1,-1.3,31.4,5.4,13.6,22.3,.,.,
CCCOc1cccc(-c2cc(C(=O)N/N=C/c3ccccn3)c3ccccc3n2)c1,-11.8,57.1*,48.1*,47.6*,70.4*,54.2*,45.5*,EBI2 antag conf=60.6*;EBI2 ag=0.2;bGal cs=2.0
O=C(Nc1nnc(SCc2ccc(F)cc2)s1)c1ccccn1,-11.7,43.5*,66.6*,77.9*,69.6*,46.4,49.6*,
Cn1cnc([N+](=O)[O-])c1S(=O)(=O)c1ccc(Cl)cc1,.,41.7*,3.3,.,49.8,.,68.8*,
N#Cc1ccc(CN2CCN(C(=O)C3CC(=O)N(c4ccc5c(c4)OCCO5)C3)CC2)cc1 (stereo not given),.,-4.4,-6.5,.,.,.,.,
SMILES,APJ ag,CXCR6 inh,EBI2 block,APJ antagonist,CCR6 antag,APJ antag confirm,CXCR6 confirm,others
COc1cc(Nc2ccn3nc(-c4ccc(F)cc4)cc3n2)cc(OC)c1OC,.,0.5,14.5,.,.,.,.,
CCn1c(=O)c([N+](=O)[O-])c(Cl)c2ccccc21,-7.7,102.0*,33.4,93.9*,100.0*,101.6*,95.8*,
O=C(COC(=O)c1ccccc1F)c1ccc(-n2nncc2-c2ccco2)cc1,-6.5,23.8,22.9,41.3*,34.9,5.0,.,
COc1cc(/C=C2\N=C(C)OC2=O)cc(OC)c1OC,-2.9,11.8,-7.3,23.8,16.6,.,.,
C[n+]1ccc(/C=N/Nc2nc(Cl)c(C#N)c(Cl)c2Cl)cc1,-6.0,42.5*,0.2,36.9,55.8*,.,52.0*,
C[C@@]12C(C[C@H](O)[C@@]34C[C@@H](CCC13)[C@@H](CO)C4=O)[C@](C)(C(=O)O)CC[C@@H]2O (stereo not given in full),.,-6.1,-8.3,.,.,.,.,
Cc1ccc(-n2c(SCCN)nnc2-c2cccc(C)c2)cc1,-7.9,44.5*,17.6,41.6*,59.8*,70.2*,48.8*,
CCOC(=O)N(C)c1c(CC)nc2c(OCc3ccccc3C)cccn12,.,3.6,2.6,.,.,.,.,
CNC(=S)Nc1ccc(OC(F)(F)F)cc1,-1.3,-0.3,7.4,0.3,1.1,.,.,
O=C(O)c1cccc(NC(=S)NC(=O)c2cncc(Br)c2)c1,-3.7,58.1*,-3.1,42.8*,42.3,81.4*,26.7,
O=Cc1s/c(=N\S(=O)(=O)c2ccccc2)n(CCCCl)c1Cl,.,97.7*,21.9,.,105.0*,.,104.4*,
NNc1nc(-c2ccccc2)cc(-c2ccccc2O)n1,-14.4,79.1*,42.0,56.9*,84.7*,143.0*,84.5*,
CCc1ccc(S(=O)(=O)/N=C2\C=CC(=O)c3ccccc32)cc1,5.3,.,.,-33.4,.,.,.,
Cc1ccccc1CN1C[C@H]2CON(C)[C@H]2C[C@H]1c1cccc(Br)c1,.,-2.1,23.2,.,.,.,.,
